Measured values published in ChEMBL document CHEMBL1133665, “Secondary amides of (R)-3,3,3-trifluoro-2-hydroxy-2-methylpropionic acid as inhibitors of pyruvate dehydrogenase kinase” (J Med Chem, 2000).
Active and inactive are the calls of the source. The calls are words filed in the database; no cut-off is given here.

Legend:
Homo sapiens [1] = species: Homo sapiens; assay: Effective concentration required to increase the oxidation of lactate in cellular assay using Human Skin Fibroblasts; format: functional
Procedure, shortened: (§1)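 Human fibroblasts harvested with trypsin 2-4 days post-confluence and assayed in suspension ((3.5-5) × 10^5 cells per tube) with test compound or solvent control. Equilibrated at 37 °C, then started with DMEM-S containing 25 µM lactate and 0.2 µCi/mL d,l-[1-14C]lactate. Gassed with 95% O2/5% CO2 and shaken 25 min at 37 °C. Stopped with TCA; released 14CO2 trapped and counted by scintillation. EC50 ± standard error.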

[2] = target: Pyruvate dehydrogenase kinase (Rattus norvegicus, UniProt Q63065+A6IPZ9+Q64536+O54937); assay: Inhibitory activity tested against Pyruvate Dehydrogenase Kinase (PDHK) receptor from rats.; format: protein assay
Procedure, shortened: (§2)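 Commercial PDH complex used as the kinase-containing preparation. PDHK inhibition read spectrophotometrically as NADH production at 340 nm, measured with and without ATP. IC50 ± standard error, from purified substances.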

Rattus norvegicus [3] = assay: In vivo %control of lactate in normal Sprague-Dawley rats after 2 hr at a dose of 30 umol/Kg; format: functional
Procedure, shortened: (§3)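 Male Sprague-Dawley rats, about 200 g, randomly assigned to groups (n = 6/group) and fasted 24 h. Single oral dose of compound in 0.5% carboxymethylcellulose/0.2% Tween-80 (1 mL/100 g), or vehicle alone. Blood taken 2 h post-dose into heparin/fluoride tubes; lactate measured on a biochemistry analyzer. Expressed as percent of vehicle control; groups compared by two-tailed unpaired t-test.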

Rattus norvegicus [4] = assay: In vivo %control of lactate in normal Sprague-Dawley rats after 2 hr at a dose of 30 umol/Kg; Not active; format: functional, organism-based; procedure, shortened: as §3
[5] = target: Pyruvate dehydrogenase kinase (Rattus norvegicus) (UniProt Q63065+A6IPZ9+Q64536+O54937); assay: Inhibition of Pyruvate Dehydrogenase Kinase (PDHK) receptor from rats; Inactive; format: protein assay; procedure, shortened: as §2
Rattus norvegicus [6] = assay: In vivo %control of lactate in normal Sprague-Dawley rats after 2 hr at a dose of 300 umol/Kg; Not active; format: functional, organism-based; procedure, shortened: as §3
Rattus norvegicus [7] = assay: In vivo %control of lactate in normal Sprague-Dawley rats after 2 hr at a dose of 300 umol/Kg; format: functional; procedure, shortened: as §3
Homo sapiens [8] = species: Homo sapiens; assay: Effective concentration required to increase the oxidation of lactate in cellular assay using Human Skin Fibroblasts; Inactive; format: functional; procedure, shortened: as §1

Row | SMILES | IC50 [2] [µM] | also measured
1 | C[C@@H]1CN(C(=O)[C@@](C)(O)C(F)(F)F)CCN1C(=O)c1ccc(C(=O)c2ccccc2)cc1 (stereo in doubt; 11g) | 0.034 | EC50 (Homo sapiens [1]): 0.473 µM; Control (Rattus norvegicus [3]): 66%
2 | C[C@@H]1CN(C(=O)[C@@](C)(O)C(F)(F)F)[C@@H](C)CN1C(=O)c1ccc(C(=O)c2ccccc2)cc1 | 0.0198 | 
3 | C[C@@H]1CN(C(=O)[C@@](C)(O)C(F)(F)F)CCN1c1cc([N+](=O)[O-])ccn1 | 0.112 | NA (Rattus norvegicus [4]): inactive
4 | C[C@@H]1CN(C(=O)[C@@](C)(O)C(F)(F)F)CCN1/C(=N/C#N)Oc1ccccc1 | 0.049 | Control (Rattus norvegicus [3]): 65%
5 | CC1(C(F)(F)F)OC(=O)N(C2CCCCC2)C1=O (stereo in doubt; 8) |  | IA [5]: inactive
6 | O=C(Nc1ccccc1Cl)C(Cl)Cl | 47 | 
7 | CCCC1CCN(C(=O)[C@@](C)(O)C(F)(F)F)CC1 | 3.1 | 
8 | CN(C)C(=O)N1CCC(Cc2ccccc2)CC1 | 416 | 
9 | COC(=O)c1ccc(C(=O)N2C[C@H](C)N(C(=O)[C@@](C)(O)C(F)(F)F)C[C@H]2C)cc1 | 0.019 | 
10 | C[C@@](O)(C(=O)NC1C2CC3CC(C2)CC1C3)C(F)(F)F (stereo not given in full) | 0.3 | NA (Rattus norvegicus [6]): inactive
11 | C[C@@H]1CN(C(=O)[C@@](C)(O)C(F)(F)F)CCN1C(=O)c1cc(Cl)cc(Cl)c1 | 0.028 | 
12 | CC(C)(O)C(=O)N1CCC(Cc2ccccc2)CC1 | 150 | 
13 | C[C@@H]1CN(S(=O)(=O)c2cccc3ccccc23)[C@@H](C)CN1C(=O)[C@@](C)(O)C(F)(F)F | 49 | 
14 | O=C(N1CCC(Cc2ccccc2)CC1)C1(O)CC1 | 260 | 
15 | C/N=C(/S)N1CCC(Cc2ccccc2)CC1 | 560 | 
16 | CC(Cl)C(=O)N1CCC(Cc2ccccc2)CC1 (stereo not given) | 2.6 | 
17 | CC(=O)C(=O)NC1C2CC3CC(C2)CC1C3 (stereo not given) |  | IA [5]: inactive
18 | C[C@@](O)(C(=O)Nc1ccccc1Cl)C(F)(F)F | 0.3 | EC50 (Homo sapiens [1]): 5.4 µM; NA (Rattus norvegicus [6]): inactive
19 | CC(Oc1ccccc1)(C(=O)NC1CCCCC1)C(F)(F)F (stereo not given) |  | IA [5]: inactive
20 | O=C(C(Cl)Cl)N1CCC(Cc2ccccc2)CC1 | 0.179 | EC50 (Homo sapiens [1]): 1.12 µM; NA (Rattus norvegicus [6]): inactive
21 | C[C@@](O)(C(=O)N1CCN(C(=O)c2cccc3ccccc23)CC1)C(F)(F)F | 5.02 | 

Row | SMILES | IC50 [2] [µM] | also measured
22 | COc1cc(C(=O)N2CCN(C(=O)[C@@](C)(O)C(F)(F)F)C[C@H]2C)cc(OC)c1OC | 0.04 | EC50 (Homo sapiens [1]): 0.159 µM; Control (Rattus norvegicus [3]): 71%; Control (Rattus norvegicus [7]): 60%
23 | CNS(=O)(=O)Nc1ccccc1Cl |  | IA [5]: inactive
24 | C[C@@H]1CN(C(=O)[C@@](C)(O)C(F)(F)F)CCN1C(=O)c1ccc(C(=O)c2ccccc2)cc1 (stereo in doubt; 11r) | 15 | 
25 | CCC(O)(C(=O)Nc1ccccc1Cl)C(F)(F)F (stereo not given) | 20 | 
26 | CNS(=O)(=O)NC1C2CC3CC(C2)CC1C3 (stereo not given) |  | IA [5]: inactive
27 | C[C@@](O)(C(=O)N1CCCN(Cc2ccccc2)CC1)C(F)(F)F | 47 | 
28 | C[C@@](O)(C(=O)N1CCN(c2ccccc2)CC1)C(F)(F)F | 4.16 | EC50 (Homo sapiens [1]): 25.2 µM; Control (Rattus norvegicus [7]): 68%
29 | C[C@@](O)(C(=O)N1CCN(Cc2ccccc2)CC1)C(F)(F)F | 19.9 | 
30 | CC(C)(C)C(=O)N1CCC(Cc2ccccc2)CC1 | 282 | IA (Homo sapiens [8]): inactive
31 | CCC(C)(O)C(=O)Nc1ccccc1Cl (stereo not given) | 23 | 
32 | O=C(NC1C2CC3CC(C2)CC1C3)C1(O)CC1 (stereo not given) | 15 | 
33 | C[C@@H]1CN(C(=O)[C@@](C)(O)C(F)(F)F)CCN1C(=O)C1CCCCC1 | 0.064 | Control (Rattus norvegicus [3]): 77%
34 | C[C@@H]1CN(C(=O)[C@@](C)(O)C(F)(F)F)CCN1C(=O)c1ccccc1 | 0.173 | 
35 | CC1CCCCN1C(=O)[C@@](C)(O)C(F)(F)F (stereo not given in full) | 2 | 
36 | CC1(C(F)(F)F)OC(=O)N(C2CCCCC2)C1=O (stereo in doubt; 9) |  | IA [5]: inactive
37 | C[C@@H]1CN(C(=O)[C@@](C)(O)C(F)(F)F)CCN1S(=O)(=O)c1cccc2ccccc12 | 0.025 | NA (Rattus norvegicus [4]): inactive
38 | C[C@@H]1CN(C(=O)[C@@](C)(O)C(F)(F)F)CCN1S(=O)(=O)c1ccc(C(C)(C)C)cc1 | 0.036 | 
39 | CC(O)(C(=O)N1CCC(Cc2ccccc2)CC1)C(F)(F)F (stereo not given) | 2.16 | EC50 (Homo sapiens [1]): 29 µM; NA (Rattus norvegicus [6]): inactive
40 | COC(C)(C(=O)Nc1ccccc1Cl)C(F)(F)F (stereo not given) |  | IA [5]: inactive
41 | C[C@@](O)(C(=O)N1CCN(C(=O)c2ccccc2)CC1)C(F)(F)F | 31.7 | 
42 | C[C@@H]1CN(C(=O)[C@@](C)(O)C(F)(F)F)CCN1S(=O)(=O)c1ccccc1 | 0.037 | NA (Rattus norvegicus [4]): inactive

Row | SMILES | IC50 [2] [µM] | also measured
43 | C[C@@](O)(C(=O)N1CCN(S(=O)(=O)c2ccccc2)CC1)C(F)(F)F | 5.56 | 
44 | COC(C)(C(=O)NC1C2CC3CC(C2)CC1C3)C(F)(F)F (stereo not given) |  | IA [5]: inactive
45 | C/N=C(\S)N1CC=C(C(C)(C)C)CC1 | 180 | 
46 | C[C@@](O)(C(=O)NC1CCCCC1)C(F)(F)F | 6.2 | 
47 | COC(=O)N1CCC(Cc2ccccc2)CC1 | 1000 | 
48 | C[C@@](O)(C(=O)N1CCCN(C(=O)c2ccccc2)CC1)C(F)(F)F | 5.62 | 
49 | O=C(NC1C2CC3CC(C2)CC1C3)C(O)(C(F)(F)F)C(F)(F)F (stereo not given) | 17 | 
50 | CC(C)(O)C(=O)NC1C2CC3CC(C2)CC1C3 (stereo not given) | 10 | 
51 | Cc1cc(C)c(S(=O)(=O)N2CCN(C(=O)[C@@](C)(O)C(F)(F)F)C[C@H]2C)c(C)c1 | 0.039 | 
52 | C[C@@](O)(C(=O)N1CCN(C(=O)c2ccc(C#N)cc2)CC1)C(F)(F)F | 6.7 | 
53 | C[C@@](O)(C(=O)N1CCN(c2cc([N+](=O)[O-])ccn2)CC1)C(F)(F)F | 2.84 | 
54 | CCCC1CCN(C(=O)C(C)(OC)C(F)(F)F)CC1 (stereo not given) |  | IA [5]: inactive
55 | C[C@@H]1CN(C(=O)[C@@](C)(O)C(F)(F)F)[C@@H](C)CN1C(=O)OCc1ccccc1 | 0.0143 | 
56 | CCC(O)(C(=O)NC1C2CC3CC(C2)CC1C3)C(F)(F)F (stereo not given) | 14 | 
57 | CC(C)NC(=O)N1CCC(Cc2ccccc2)CC1 |  | IA [5]: inactive
58 | CC(O)C(=O)N1CCC(Cc2ccccc2)CC1 (stereo not given) | 310 | 
59 | C[C@@H]1CN(Cc2ccccc2)[C@@H](C)CN1C(=O)[C@@](C)(O)C(F)(F)F | > 300 | IA [5]: inactive
60 | C[C@@H]1CN(C(=O)[C@@](C)(O)C(F)(F)F)CCN1Cc1ccccc1 | > 1 | 
61 | CC(=O)N1CCC(Cc2ccccc2)CC1 | 74 | IA (Homo sapiens [8]): inactive
62 | CC(C)CC(Cl)C(=O)N1CCC(Cc2ccccc2)CC1 (stereo not given) |  | IA [5]: inactive
63 | C[C@@](O)(C(=O)N1CCN(/C(=N/C#N)Oc2ccccc2)CC1)C(F)(F)F | 6 | 

Row | SMILES | IC50 [2] [µM] | also measured
64 | O=C(N1CCC(Cc2ccccc2)CC1)C(Cl)(Cl)Cl | 30 | 
65 | C[C@@H]1CN(C(=O)[C@@](C)(O)C(F)(F)F)[C@@H](C)CN1C(=O)c1cc(Cl)cc(Cl)c1 | 0.0033 | 
66 | C[C@@](O)(C(=O)N1CCN(c2ccccn2)CC1)C(F)(F)F | 3.37 | EC50 (Homo sapiens [1]): 13 µM; Control (Rattus norvegicus [7]): 68%
67 | C[C@](O)(C(=O)NC1C2CC3CC(C2)CC1C3)C(F)(F)F (stereo not given in full) | 11 | 
68 | CC(C)[C@H]1CN(C(=O)c2ccc(C#N)cc2)[C@H](C)CN1C(=O)[C@@](C)(O)C(F)(F)F | 17 | 
69 | O=C(Nc1ccc(Cl)cc1)N1CCC(Cc2ccccc2)CC1 |  | IA [5]: inactive
70 | CCCC1CCN(C(=O)[C@](C)(O)C(F)(F)F)CC1 | 75 | 
71 | C[C@@H]1CN(C(=O)[C@@](C)(O)C(F)(F)F)[C@@H](C)CN1C(=O)C1CCCCC1 | 0.013 | 
72 | C[C@@H]1CN(C(=O)[C@@](C)(O)C(F)(F)F)CCN1C(=O)OCc1ccccc1 | 0.021 | 
73 | C[C@@H]1CN(C(=O)[C@@](C)(O)C(F)(F)F)CCN1 |  | IA [5]: inactive
74 | C[C@@](O)(C(=O)N1CCCN(c2cc(Cl)ccn2)CC1)C(F)(F)F | 2.59 | 
75 | C[C@](O)(C(=O)Nc1ccccc1Cl)C(F)(F)F | 9.8 | 
76 | CC(=O)N1CCCCC1 |  | IA [5]: inactive
77 | CNS(=O)(=O)N1CCC(Cc2ccccc2)CC1 |  | IA [5]: inactive
78 | CNC(=O)N1CCCCC1 |  | IA [5]: inactive
79 | C[C@@H]1CN(C(=O)[C@@](C)(O)C(F)(F)F)[C@@H](C)CN1/C(=N/C#N)Oc1ccccc1 | 0.0091 | 
80 | CC(O)(C(=O)N1CCCCC1)C(F)(F)F (stereo not given) | 23.9 | 
81 | CC(C)(O)C(=O)Nc1ccccc1Cl | 5 | 
82 | C[C@@](O)(C(=O)N1CCNCC1)C(F)(F)F |  | IA [5]: inactive
83 | C[C@@H]1CN(C(=O)[C@@](C)(O)C(F)(F)F)[C@@H](C)CN1S(=O)(=O)c1cccc2ccccc12 | 0.0045 | NA (Rattus norvegicus [4]): inactive
84 | CNC(=O)N1CCC(Cc2ccccc2)CC1 | 22.4 | IA (Homo sapiens [8]): inactive
